Assay results pooled from the literature.
Lines come from different studies, so protocols differ.
Read-out: cell growth or viability

| SMILES | cell line | technique | time | IC50 |
| --- | --- | --- | --- | --- |
| Cc1cccc(-n2ncc(Br)c(Br)c2=O)c1 | NCI-H358 | resazurin | 96 h | 210 nM |
| Cc1cc(C)cc(COc2cc3c(cc2OCc2cc(C)cc(C)c2)[C@H]2C[C@](O)(Cc4cn(Cc5ccc(O)cc5)nn4)C[C@H](C)N2CC3)c1 | ASPC1 | MTT |  | 450 nM |
| NCCOc1cc(C(=O)Nc2cc(OCCN)c3ccccc3n2)nc(C(=O)Nc2cc(OCCN)c3ccccc3n2)c1 | WI-38 | ATP luminescence | 72 h | 11100 nM |
| Cc1cc(C)cc(COc2cc3c(cc2OCc2cc(C)cc(C)c2)C2CC(O)(Cc4cn(CCCCCCOc5cccc6c5C(=O)N(C5CCC(=O)NC5=O)C6=O)nn4)CC(C)N2CC3)c1 (stereo not drawn) | ASPC1 | MTT |  | 880 nM |
| [Cl-].[Cl-].[Ti+4].c1cc[cH-]c1.c1cc[cH-]c1 | CAKI-1 | XTT | 72 h | > 200000 nM |
| COc1cc(C(=O)c2c(N)sc(CCc3ccccc3)c2C)cc(OC)c1OC | Molt4/C8 |  |  | > 10000 nM |
| Cc1cc(C)cc(COc2cc3c(cc2OCc2cc(C)cc(C)c2)[C@H]2C[C@](O)(Cc4cn(Cc5ccc(C#N)cc5)nn4)C[C@H](C)N2CC3)c1 | ASPC1 | MTT |  | 632 nM |
| Clc1ccc(COc2cncc(-c3cnn(C4CCNCC4)c3)c2)c(Cl)c1 | HMC3 | imaging |  | 5180 nM |
| COc1cccc(Oc2ccccc2NC(=O)[C@H](C)NC(=O)c2cccc3ccccc23)c1 | NCI-H358 |  |  | 1800 nM |
| CCN1C(=O)N(c2c(F)c(OC)cc(OC)c2F)Cc2cnc3[nH]c(CN4CCOCC4)cc3c21 | AN3-CA | ATP luminescence | 96 h | 40.9 nM |
| COc1cc(C(=O)Nc2cc(OCCN3CCCC3)c3ccccc3n2)nc(C(=O)Nc2cc(OCCN3CCCC3)c3ccccc3n2)c1 | WI-38 | ATP luminescence | 72 h | 3900 nM |
| CNc1nc2ccccc2n2c(-c3cccc(OC)c3)cnc12 | LS174T | neutral red | 96 h | 868 nM |
| C=C(C)C(=O)Nc1ccc(-c2c(-c3ccc(Oc4nccc(C)n4)c(F)c3)c3c(N)ncnc3n2C)cc1 | RT-4 | ATP luminescence | 96 h | 617 nM |
| O=C(Nc1cc(OCCN2CCCC2)c2ccccc2n1)c1cc(OCCN2CCCC2)cc(C(=O)Nc2cc(OCCN3CCCC3)c3ccccc3n2)n1 | WI-38 | ATP luminescence | 72 h | 2100 nM |
| Cc1cc(C)cc(COc2cc3c(cc2OCc2cc(C)cc(C)c2)C2CC(O)(Cc4cn(CCCCCCNC(=O)CNc5ccc6c(c5)C(=O)N(C5CCC(=O)NC5=O)C6=O)nn4)CC(C)N2CC3)c1 (stereo not drawn) | ASPC1 | MTT |  | > 5000 nM |
| CNc1ncc2cc(-c3ccc(-c4cccc(C)n4)cc3Cl)c(=O)n(C[C@H]3OC[C@H](N)CO3)c2n1 | HPAF-II | MTT | 24 h | 30200 nM |
| CC(C)=CCC[C@](C)(O)[C@H]1CC[C@]2(C)[C@@H]1[C@H](O)C[C@@H]1[C@@]3(C)CC[C@H](O[C@@H]4O[C@H](CO)[C@@H](O)[C@H](O)[C@H]4O[C@@H]4O[C@H](CO)[C@@H](O)[C@H](O)[C@H]4O)C(C)(C)[C@@H]3CC[C@]12C | NCI-H358 | MTT | 72 h | > 100000 nM |
| O=C(Nc1cc(OCCN2CCCC2)c2ccccc2n1)c1cc(OCc2ccc(F)cc2)cc(C(=O)Nc2cc(OCCN3CCCC3)c3ccccc3n2)n1 | WI-38 | ATP luminescence | 72 h | 11400 nM |
| Cc1cc(C)cc(COc2cc3c(cc2OCc2cc(C)cc(C)c2)[C@@H]2C[C@@](O)(Cc4cn(Cc5ccc(S(C)(=O)=O)cc5)nn4)C[C@@H](C)N2CC3)c1 | ASPC1 | MTT |  | 513 nM |
| C#CCOc1cc(C(=O)Nc2cc(OCCCN)c3ccccc3n2)nc(C(=O)Nc2cc(OCCCN)c3ccccc3n2)c1 | WI-38 | ATP luminescence | 72 h | 3500 nM |
| NCc1cc2c(-c3ccccc3)n[nH]c2c(Nc2ccccc2)n1 | WI-38 | MTS | 48 h | > 10000 nM |

| SMILES | cell line | technique | time | IC50 |
| --- | --- | --- | --- | --- |
| NCCOc1cc(NC(=O)c2cc(OCc3ccc(F)cc3)cc(C(=O)Nc3cc(OCCN)c4ccccc4n3)n2)nc2ccccc12 | WI-38 | ATP luminescence | 72 h | 4900 nM |
| COc1cc(Nc2nccc(-c3cnn4nc(OC)ccc34)n2)cc(C(F)(F)F)c1 | KARPAS-299 | ATP luminescence |  | 200 nM |
| Cc1nc(Nc2ncc(C(=O)Nc3c(C)cccc3Cl)s2)cc(N2CCN(CCO)CC2)n1 | HPAF-II | MTT |  | ~10000 nM |
| Cc1cc(C)cc(COc2cc3c(cc2OCc2cc(C)cc(C)c2)[C@H]2C[C@](O)(Cc4cn(Cc5ccc6ccccc6c5)nn4)C[C@H](C)N2CC3)c1 | ASPC1 | MTT |  | 601 nM |
| COc1cc(Nc2nc(CNCc3ccccc3)cc3c(-c4ccccc4)n[nH]c23)cc(OC)c1OC | WI-38 | MTS | 48 h | 8100 nM |
| CCN1CCN(c2ccc(Nc3cc(N(C)C(=O)Nc4c(Cl)c(OC)cc(OC)c4Cl)ncn3)cc2)CC1 | AN3-CA | ATP luminescence | 96 h | 39.9 nM |
| O=c1c(O)c(-c2cc(O)c(O)c(O)c2)oc2cc(O)cc(O)c12 | RT-4 | ATP luminescence | 72 h | 72700 nM |
| C=CC(=O)Nc1cc(Nc2nccc(-c3cn(C4CC4)c4ccccc34)n2)c(OC)cc1N(C)CCN(C)C | HCC827 | ATP luminescence | 72 h | 3.3 nM |
| CCCCCCCCCc1ccc(C(=O)Nc2cc(C)ccc2C(=O)OC)cc1 | RPE |  |  | > 120000 nM |
| C/C=C/C(=O)Nc1ccc(Cn2cc(C[C@@]3(O)C[C@@H]4c5cc(OCc6cc(C)cc(C)c6)c(OCc6cc(C)cc(C)c6)cc5CCN4[C@@H](C)C3)nn2)cc1 | ASPC1 | MTT |  | 553 nM |
| O=C(Nc1ccc(Cl)cc1)c1ccc([N+](=O)[O-])o1 | NHBE | resazurin | 96 h | 21400 nM |
| COc1cc(Nc2nc(CN)cc3c(-c4ccccc4)n[nH]c23)cc(OC)c1OC | WI-38 | MTS | 48 h | > 10000 nM |
| Cc1cc(C)cc(COc2cc3c(cc2OCc2cc(C)cc(C)c2)[C@H]2C[C@](O)(Cc4cn(Cc5ccncc5)nn4)C[C@H](C)N2CC3)c1 | ASPC1 | MTT |  | 525 nM |
| COc1cccc2c1C(=O)c1c(O)c3c(c(O)c1C2=O)C[C@@](O)(C(=O)CO)C[C@@H]3O[C@H]1C[C@H](N)[C@H](O)[C@H](C)O1 | HME1 | WST-1 | 72 h | 50 nM |
| NCCOc1cc(NC(=O)c2cc(OCc3c[nH]nn3)cc(C(=O)Nc3cc(OCCN)c4ccccc4n3)n2)nc2ccccc12 | WI-38 | ATP luminescence | 72 h | 39700 nM |
| COc1cc(C(=O)c2cc(C#Cc3ccc(C)cc3)sc2N)cc(OC)c1OC | Molt4/C8 |  |  | > 10000 nM |
| CN1CCN(c2ccc3nc(-c4c(N)c5c(F)cccc5[nH]c4=O)[nH]c3c2)CC1 | RT-4 | MTT | 5 days | 100 nM |
| CC(C)C[C@H](NC(=O)[C@H](Cc1ccccc1)NC(=O)c1cnccn1)B(O)O | DV-90 | ATP luminescence |  | 13 nM |
| NCCCOc1cc(NC(=O)c2cc(OCc3c[nH]nn3)cc(C(=O)Nc3cc(OCCCN)c4ccccc4n3)n2)nc2ccccc12 | WI-38 | ATP luminescence | 72 h | > 40000 nM |
| COc1cc(-c2oc3cc(O)cc(O)c3c(=O)c2O)ccc1O | RT-4 | ATP luminescence | 72 h | 34300 nM |
| Nc1ccn([C@@H]2O[C@H](CO)[C@@H](O)C2(F)F)c(=O)n1 | HPAF-II | MTT |  | 1450 nM |
